Measured values: ChEMBL document CHEMBL1125104, “Long-acting dihydropyridine calcium antagonists. 5. Synthesis and structure-activity relationships for a series of 2-[[(N-substituted-heterocyclyl)ethoxy]methyl]-1,4-dihydropyridine calcium antagonists” (J Med Chem, 1990)

Columns and labels:
Cavia porcellus = species: Cavia porcellus; experiment: Concentration required to depress contraction in the Langendorff-perfused guinea pig heart; type: functional
Summary of the method: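 Langendorff-perfused guinea pig heart, in vitro. The negative inotropic effect is given as IC25, the concentration that depresses contraction by 25%.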

[1] = […] of rat aorta to […] of guinea pig; type: functional
Rattus norvegicus = species: Rattus norvegicus; experiment: Concentration required to block Ca+2-induced contraction of K+ depolarized rat aorta; type: functional
Summary of the method: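 Isolated rat aorta depolarized with potassium; contraction triggered by added calcium. IC50 is the concentration that inhibits the calcium-induced contraction by 50%.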

[2] = Half life of the compound
Canis familiaris = experiment: Coronary vasodilator activity in anesthetized dogs at the dose of 150 ug/kg (iv); type: functional, Canis lupus familiaris

SMILES | IC50 (Rattus norvegicus) [nM] | half-life [2] [min] | pIC25 (Cavia porcellus) | Selectivity index [1] | Decrease (Canis familiaris) [%]
CCO/C(O)=C1\C(COCCn2c(N)cnc2O)=NC(C)=C(C(=O)OC)C1c1ccccc1Cl (stereo not given) | 158 |  | 6 | 6 | 
CCO/C(O)=C1\C(COCCn2cc(N)nc2O)=NC(C)=C(C(=O)OC)C1c1ccccc1Cl (stereo not given) | 31.6 |  | <6 | >32 | 
CCO/C(O)=C1\C(COCCN2C(=O)CNC2=O)=NC(C)=C(C(=O)OC)C1c1ccccc1Cl (stereo not given) | 31.6 |  | 6.8 | 5 | 
CCO/C(O)=C1\C(COCCn2nncc2C(N)=O)=NC(C)=C(C(=O)OC)C1c1ccccc1Cl (stereo not given) | 100 |  | 6.3 | 5 | 
CCOC(=O)C1=C(COCCN)NC(C)=C(C(=O)OC)C1c1ccccc1Cl (stereo not given) [AMLODIPINE] | 7.94 |  | 7.2 | 8 | 
CCO/C(O)=C1\C(COCCn2cc(N)n(C)c2=O)=NC(C)=C(C(=O)OC)C1c1ccccc1Cl (stereo not given) | 25.1 |  | 6.2 | 25 | 
CCO/C(O)=C1\C(COCCN2CC(=O)N=C2N)=NC(C)=C(C(=O)OC)C1c1cccc(Cl)c1Cl (stereo not given) |  | > 180 |  |  | 60
COC(=O)C1=C(C)NC(C)=C(C(=O)OC)C1c1ccccc1[N+](=O)[O-] [NIFEDIPINE] |  | 36 | 7.5 | 8 | 77
CCO/C(O)=C1\C(COCCN2CC(=O)NC2=O)=NC(C)=C(C(=O)OC)C1c1ccccc1Cl (stereo not given) | 20 |  | 6.3 | 25 | 
CCOC(=O)c1cn(CCOCC2=NC(C)=C(C(=O)OC)C(c3ccccc3Cl)/C2=C(\O)OCC)nn1 (stereo not given) | 50.1 |  | 7 | 2 | 
CCO/C(O)=C1\C(COCCN2CC(=O)N(C)C2=O)=NC(C)=C(C(=O)OC)C1c1cccc(Cl)c1Cl (stereo not given) |  | 10 | 7.2 |  | 50
CCOC(=O)c1cnnn1CCOCC1=NC(C)=C(C(=O)OC)C(c2ccccc2Cl)/C1=C(\O)OCC (stereo not given) | 100 |  | 6.9 | 1.3 | 
CCO/C(O)=C1\C(COCCN2CC(=O)N(C)C2=O)=NC(C)=C(C(=O)OC)C1c1ccccc1Cl (stereo not given) | 25.1 |  | 6.4 | 16 | 

Continued by falling IC50 (Rattus norvegicus), values first:

IC50 (Rattus norvegicus) [nM] | half-life [2] [min] | SMILES | pIC25 (Cavia porcellus) | Selectivity index [1] | Decrease (Canis familiaris) [%]
20 |  | CCO/C(O)=C1\C(COCCN2CC(=O)N=C2N)=NC(C)=C(C(=O)OC)C1c1ccccc1Cl (stereo not given) | 6.1 | 40 | 
20 |  | CCO/C(O)=C1\C(COCCn2cnc3ccccc32)=NC(C)=C(C(=O)OC)C1c1ccccc1Cl (stereo not given) | 7.2 | 3 | 
20 |  | CCO/C(O)=C1\C(COCCn2cc(C(N)=O)nn2)=NC(C)=C(C(=O)OC)C1c1ccccc1Cl (stereo not given) | <6 | >50 | 
15.8 |  | CCO/C(O)=C1\C(COCCn2ccnn2)=NC(C)=C(C(=O)OC)C1c1ccccc1Cl (stereo not given) | 7.3 | 3 | 
15.8 |  | CCO/C(O)=C1\C(COCCn2nncc2C(N)=O)=NC(C)=C(C(=O)OC)C1c1cccc(Cl)c1Cl (stereo not given) | 6.5 | 20 | 
5.01 | 30 | CCO/C(O)=C1\C(COCCn2ccnn2)=NC(C)=C(C(=O)OC)C1c1cccc(Cl)c1Cl (stereo not given) | 7.3 | 10 | 79
5.01 |  | CCO/C(O)=C1\C(COCCn2c(C)nc(C)c2C)=NC(C)=C(C(=O)OC)C1c1ccccc1Cl (stereo not given) | 7.5 | 6 | 
3.16 | 30 | CCO/C(O)=C1\C(COCCN2CC(=O)NC2=O)=NC(C)=C(C(=O)OC)C1c1cccc(Cl)c1Cl (stereo not given) | 7.1 | 25 | 65
3.16 | 20 | CCO/C(O)=C1\C(COCCn2cc(C(N)=O)nn2)=NC(C)=C(C(=O)OC)C1c1cccc(Cl)c1Cl (stereo not given) | 6.6 | 80 | 54
2.51 |  | CCO/C(O)=C1\C(COCCn2ccnc2C)=NC(C)=C(C(=O)OC)C1c1ccccc1Cl (stereo not given) | 7.8 | 6 | 
